Data on twelve molecules can be found in ChEMBL document CHEMBL1138791, “Acyl sulfonamide anti-proliferatives: benzene substituent structure-activity relationships for a novel class of antitumor agents” (J Med Chem, 2004).

Structures are written as SMILES.

The nature of experiment [1]: Diameter of zone of inhibition for cell colony formation of normal fibroblast at the dose of 200 ug; Range is 0-11.7. The experiment is classed as functional, Homo sapiens. In short, it runs like this:
(§1)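 Soft agar disk diffusion: leukemia (L1210), solid tumor (HCT116, or colon H15) and normal fibroblast cells seeded in soft agar in separate 60 mm dishes. Compound applied to a filter paper disk (dose in μg/disk) set on the agar. Colony-formation inhibition zones read after 6–7 days at 37 °C. 200 zone units = 6.5 mm; 950 = total inhibition; a range marks partial colony shrinkage. n > 2 unless noted.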

Experiment [2] relates to HCT-116. In words: Diameter of zone of inhibition for cell colony formation of solid tumor HCT116 at the dose of 200 ug. The experiment is classed as functional, Homo sapiens. In outline:
(§2)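 HCT116, L1210 leukaemia and normal fibroblast cells were seeded in soft agar in separate 60 mm dishes. The compound was applied to a filter-paper disk laid on the agar. Colony-formation inhibition zones were read after 6–7 days at 37 °C and expressed in zone units (200 units = 6.5 mm; 950 = total inhibition; 0 = none). n > 2 unless otherwise indicated.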

Experiment [3] has as its system L1210. In words: Diameter of zone of inhibition for cell colony formation of leukemia L1210 at the dose of 200 ug; Range is 1.3-5.85. Type of experiment: functional, Mus musculus. In short, it runs like this:
as §1

Experiment [4] can be described thus: Diameter of zone of inhibition for cell colony formation of normal fibroblast at the dose of 200 ug; Range is 0-16.9. The experiment is classed as functional, Homo sapiens. In short, it runs like this:
as §1

In experiment [5] the test system is L1210. In words: Diameter of zone of inhibition for cell colony formation of leukemia L1210 at the dose of 200 ug; Range is 0-9.1. Type of experiment: functional, Mus musculus. In outline:
as §1

Experiment [6] deals with HCT-116. In words: Diameter of zone of inhibition for cell colony formation of solid tumor HCT116 at the dose of 190 ug. The experiment is classed as functional, Homo sapiens. In short, it runs like this:
as §1

Experiment [7] can be described thus: Diameter of zone of inhibition for cell colony formation of normal fibroblast at the dose of 190 ug; Range is 0-16.575. Type of experiment: functional, Homo sapiens. In short, it runs like this:
as §1

Experiment [8] concerns L1210. In words: Diameter of zone of inhibition for cell colony formation of leukemia L1210 at the dose of 190 ug; Range is 0-10.4. The experiment is classed as functional, Mus musculus. In outline: as §1
Experiment [9] is described as follows: Diameter of zone of inhibition for cell colony formation of normal fibroblast at the dose of 210 ug; Range is 0-6.5. The experiment is classed as functional, Homo sapiens. In short, it runs like this:
as §1

For experiment [10], the system named is L1210. In words: Diameter of zone of inhibition for cell colony formation of leukemia L1210 at the dose of 210 ug; Range is 0-5.525. Type of experiment: functional, Mus musculus. In short, it runs like this: as §1
In experiment [11] the test system is HCT-116. In words: Diameter of zone of inhibition for cell colony formation of solid tumor HCT116 at the dose of 210 ug. The experiment is classed as functional, Homo sapiens. In outline: as §2
The nature of experiment [12]: Diameter of zone of inhibition for cell colony formation of normal fibroblast at the dose of 200 ug; Range is 0-2.6. The experiment is classed as functional, Homo sapiens. In short, it runs like this: as §1
Experiment [13] concerns L1210. In words: Diameter of zone of inhibition for cell colony formation of leukemia L1210 at the dose of 200 ug; Range is 0-6.5. The experiment is classed as functional, Mus musculus. In outline:
as §1

The test system of experiment [14] is L1210. In words: Diameter of zone of inhibition for cell colony formation of leukemia L1210 at the dose of 190 ug. Type of experiment: functional, Mus musculus. In short, it runs like this:
as §1

Experiment [15] is described as follows: Diameter of zone of inhibition for cell colony formation of normal fibroblast at the dose of 190 ug; Range is. Type of experiment: functional, Homo sapiens. In short, it runs like this: as §1
In experiment [16] the test system is L1210. In words: Diameter of zone of inhibition for cell colony formation of leukemia L1210 at the dose of 210 ug. The experiment is classed as functional, Mus musculus. In short, it runs like this:
as §1

Experiment [17] concerns HCT-116. In words: Diameter of zone of inhibition for cell colony formation of solid tumor HCT116 at the dose of 210 ug: range is 6.5-8.125. Type of experiment: functional, Homo sapiens. In outline:
as §2

A short description of experiment [18]: Diameter of zone of inhibition for cell colony formation of normal fibroblast at the dose of 190 ug; Range is 0-6.5. Type of experiment: functional, Homo sapiens. In short, it runs like this:
as §1

In experiment [19] the test system is L1210. In words: Diameter of zone of inhibition for cell colony formation of leukemia L1210 at the dose of 190 ug; Range is 3.75-4.875. The experiment is classed as functional, Mus musculus. In outline:
as §1

A short description of experiment [20]: Diameter of zone of inhibition for cell colony formation of normal fibroblast at the dose of 210 ug; Range is 0-13. Type of experiment: functional, Homo sapiens. In outline: as §1
Experiment [21] concerns L1210. In words: Diameter of zone of inhibition for cell colony formation of leukemia L1210 at the dose of 210 ug; Range is 0-11.375. The experiment is classed as functional, Mus musculus. In short, it runs like this: as §1
Experiment [22] concerns L1210. In words: Diameter of zone of inhibition for cell colony formation of leukemia L1210 at the dose of 200 ug. The experiment is classed as functional, Mus musculus. In short, it runs like this:
as §1

Experiment [23] can be described thus: Diameter of zone of inhibition for cell colony formation of normal fibroblast at the dose of 210 ug. The experiment is classed as functional, Homo sapiens. In outline:
as §1

On to `O=C(NS(=O)(=O)c1ccc(Cl)c(Cl)c1)c1ccc(Cl)cc1Cl`, for which the Inhibition is given as 11.7 mm in [1], 18.2 mm in the experiment on HCT-116 [2] and 5.85 mm in the experiment on L1210 [3].

Turning to `O=C(NS(=O)(=O)c1ccc(F)cc1)c1ccc(Cl)cc1Cl`, the results for the Inhibition (in experiment [4]; in the experiment with HCT-116 [2]; with L1210 [5]) were 16.9 mm, 28.6 mm and 9.1 mm, respectively.

On to `Cc1ccc(S(=O)(=O)NC(=O)c2ccc(Cl)cc2Cl)cc1`, for which the Inhibition was determined as 27.3 mm with HCT-116 [6], 16.57 mm in [7] and 10.4 mm in the experiment with L1210 [8].

Turning to `O=C(NS(=O)(=O)c1cc(Cl)cc(Cl)c1)c1ccc(Cl)cc1Cl`, the Inhibition in experiment [9] turned out to be 6.5 mm; in the experiment with L1210 [10], 5.52 mm; in the experiment with HCT-116 [11], 12.35 mm.

Regarding `COC(=O)c1ccc(S(=O)(=O)NC(=O)c2ccc(Cl)cc2Cl)cc1`, the Inhibition in experiment [12] is 2.6 mm; with L1210 [13], 6.5 mm; with HCT-116 [2] it was 21.12 mm.

As for `O=C(NS(=O)(=O)c1ccc([N+](=O)[O-])cc1)c1ccc(Cl)cc1Cl`, the Inhibition in the experiment on HCT-116 [6] stood at 17.55 mm; in the experiment with L1210 [14], 3.57 mm; in [15], 10.07 mm.

As for `Cc1cccc(S(=O)(=O)NC(=O)c2ccc(Cl)cc2Cl)c1`, the Inhibition is 6.5 mm in [9], 6.5 mm with L1210 [16] and 8.12 mm in the experiment with HCT-116 [17].

On to `O=C(NS(=O)(=O)c1cccc(Cl)c1)c1ccc(Cl)cc1Cl`, for which the results for the Inhibition (in [18]; in the experiment with HCT-116 [6]; in the experiment on L1210 [19]) were 6.5 mm, 16.73 mm and 4.87 mm, respectively.

For the molecule `CN(C)c1ccc(S(=O)(=O)NC(=O)c2ccc(Cl)cc2Cl)cc1`, the Inhibition in experiment [20] worked out at 13 mm; with HCT-116 [11] it was 28.75 mm; in the experiment with L1210 [21] it was 11.37 mm.

Turning to `O=C(NS(=O)(=O)c1ccc(Cl)cc1)c1ccc(C(F)(F)F)cc1C(F)(F)F`, the Inhibition in the experiment with L1210 [22] worked out at 0 mm; in experiment [1], 11.7 mm; in the experiment on HCT-116 [2] it was 16.9 mm.

`O=C(NS(=O)(=O)c1ccccc1Cl)c1ccc(Cl)cc1Cl`: the Inhibition (in the experiment on L1210 [16]; in the experiment on HCT-116 [11]; in [23]) was 0 mm each time.

Take `COc1ccc(S(=O)(=O)NC(=O)c2ccc(Cl)cc2Cl)cc1OC`: the Inhibition worked out at 6.5 mm in experiment [9], 0 mm in the experiment on L1210 [16] and 16.25 mm with HCT-116 [11].
